# ChEMBL document CHEMBL2375228, “4-Bromo-2-(piperidin-1-yl)thiazol-5-yl-phenyl methanone (12b) inhibits Na+/K(+)-ATPase and Ras oncogene activity in cancer cells” (Eur J Med Chem, 2013)
# Active and inactive are the calls of the source. No cut-off for these calls is given here.
# Assays:
# Cavia porcellus [1] = species: Cavia porcellus; test: Inhibition of guinea pig kidney Na+/K+-ATPase alpha1 preincubated for 10 mins measured after 30 mins relative to POH
# SK-MEL-28 [2] = test: Ratio of perillyl alcohol IC50 to compound IC50 for human SK-MEL-28 cells; format: functional
# [3] = Growth inhibition of NMRI mouse astrocytes at 30 to 300 uM after 72 hrs by MTT assay; format: cell-based, Astrocyte; details: read-out: GI
# Method in brief: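 Mouse astrocyte primocultures were plated in uncoated T25 flasks for 72 h, medium was changed and cells grown to confluence. Tested at 0, 30, 60 and 300 µM by MTT colorimetric assay.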
# Cavia porcellus [4] = species: Cavia porcellus; test: Uncompetitive inhibition of purified guinea pig kidney Na+/K+-ATPase by double reciprocal plot analysis in presence of ATP
# Hs 683 [5] = test: Selectivity index for NMRI mouse astrocytes over human Hs683 cells
# Cavia porcellus [6] = species: Cavia porcellus; test: Inhibition of guinea pig brain Na+/K+-ATPase at 1 mM preincubated for 10 mins measured after 30 mins relative to control
# Cavia porcellus [7] = species: Cavia porcellus; test: Inhibition of guinea pig brain Na+/K+-ATPase-mediated K+-activated-p-nitrophenylphosphatase activity
# Method in brief: (§1)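 Purified guinea pig brain or kidney Na+/K+-ATPase preparations; K+-activated p-nitrophenylphosphatase activity = total activity minus basal activity, with basal measured by replacing KCl with 1 mM ouabain. Mean ± SEM of 3 experiments.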
# [8] = Cytotoxicity against human Hs683 cells after 72 hrs by MTT assay; format: functional, cell-based; details: Hs 683, 72 h
# Method in brief: (§2)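 Cells grown in RPMI with 10% heat-inactivated fetal calf serum and exposed to compound for 72 h. Overall growth read by MTT colorimetric assay; IC50 derived from it. Six replicates per condition.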
# [9] = Cytotoxicity against human U373 cells after 72 hrs by MTT assay; format: functional, cell-based, U-373MG ATCC; details: U373 MG; method in brief: as §2
# A549 [10] = test: Ratio of perillyl alcohol IC50 to compound IC50 for human A549 cells; format: functional
# [11] = Inhibition of guinea pig brain Na+/K+-ATPase alpha3 preincubated for 10 mins measured after 30 mins; set-up: species or system Cavia porcellus
# [12] = Inhibition of Na+/K+-ATPase in guinea pig kidney homogenate preincubated for 10 mins measured after 30 mins; format: tissue-based, Cavia porcellus
# Hs 683 [13] = test: Cytostatic activity against human Hs683 cells at 40 uM after 48 to 72 hrs by videomicroscopic analysis relative to control; format: functional
# Method in brief: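 Hs683 glioma cells, untreated or at 40 µM, filmed by computer-assisted phase-contrast videomicroscopy over 72 h, one image every 4 min (1080 images), in triplicate. Growth rate = cell count in last image / first image. GGR index = treated ratio / control ratio.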
# [14] = Chemical stability of the compound in RPMI culture medium after 72 hrs by mass spectroscopic analysis; format: physicochemical
# Method in brief: (§3)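 5 mM DMSO stock diluted 100-fold in water or RPMI and held at 37 °C for 72 h. Samples infused into ESI-QTOF MS (positive mode, scan 110–950 m/z) with FA 0.2%-MeOH 50:50 as solvent.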
# A549 [15] = test: Cytotoxicity against human A549 cells after 72 hrs by MTT assay; format: functional, cell-based; details: A549, 72 h; method in brief: as §2
# PC-3 [16] = test: Ratio of perillyl alcohol IC50 to compound IC50 for human PC3 cells; format: functional
# Hs 683 [17] = test: Ratio of perillyl alcohol IC50 to compound IC50 for human Hs683 cells; format: functional
# MCF7 [18] = test: Ratio of perillyl alcohol IC50 to compound IC50 for human MCF7 cells; format: functional
# MCF7 [19] = test: Cytotoxicity against human MCF7 cells after 72 hrs by MTT assay; format: functional, cell-based; details: MCF7, 72 h; method in brief: as §2
# [20] = Growth inhibition of NMRI mouse astrocytes after 72 hrs by MTT assay; format: cell-based; details: Astrocyte
# [21] = Inhibition of guinea pig kidney Na+/K+-ATPase alpha1 preincubated for 10 mins measured after 30 mins; set-up: species or system Cavia porcellus
# Cavia porcellus [22] = species: Cavia porcellus; test: Inhibition of ouabain-insensitive Mg++ATPase in guinea pig brain homogenate at 0.1 to 1mM; format: tissue-based
# Method in brief: (§4)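 Brain and kidney homogenates in 110 mM NaCl, 20 mM KCl, 5 mM MgCl2, 50 mM Tris-HCl pH 7.6 with 5 mM ATP; 10 min preincubation at 37 °C, 30 min reaction. Ouabain-insensitive Mg++ATPase activity measured with 3.6 mM ouabain across 0.1–1.0 mM compound.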
# Cavia porcellus [23] = species: Cavia porcellus; test: Inhibition of guinea pig kidney Na+/K+-ATPase-mediated K+-activated-p-nitrophenylphosphatase activity; method in brief: as §1
# SK-MEL-28 [24] = test: Cytotoxicity against human SK-MEL-28 cells after 72 hrs by MTT assay; format: functional, cell-based; details: SK-MEL-28, 72 h; method in brief: as §2
# PC-3 [25] = test: Cytotoxicity against human PC3 cells after 72 hrs by MTT assay; format: functional, cell-based; details: PC-3, 72 h; method in brief: as §2
# Cavia porcellus [26] = species: Cavia porcellus; test: Non competitive inhibition of guinea pig kidney Na+/K+-ATPase by double reciprocal plot analysis in presence of Na+
# Hs 683 [27] = test: Inhibition of RAS oncogene activity in human Hs683 cells at 40 uM after 30 seconds by ELISA relative to control; format: cell-based
# Method in brief: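 Hs683 glioma cells exposed 30 s at 40 µM, lysed on ice for 15 min, 100 µg protein used. Active Ras captured on GST-Raf-RBD glutathione plate, detected with H-Ras primary and HRP secondary antibodies, read by chemiluminescence. Compared with untreated cells.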
# Cavia porcellus [28] = species: Cavia porcellus; test: Uncompetitive inhibition of purified guinea pig brain Na+/K+-ATPase by double reciprocal plot analysis in presence of ATP; format: tissue-based
# [29] = Chemical stability of the compound in water after 72 hrs by mass spectroscopic analysis; format: physicochemical; details: buffer; method in brief: as §3
# [30] = Inhibition of Na+/K+-ATPase in guinea pig whole brain homogenate preincubated for 10 mins measured after 30 mins; format: tissue-based, Cavia porcellus
# Cavia porcellus [31] = species: Cavia porcellus; test: Inhibition of ouabain-insensitive Mg++ATPase in guinea pig kidney homogenate at 0.1 to 1mM; format: tissue-based; method in brief: as §4
# Cavia porcellus [32] = species: Cavia porcellus; test: Inhibition of guinea pig kidney Na+/K+-ATPase at 1 mM preincubated for 10 mins measured after 30 mins relative to control
# [33] = Inhibition of guinea pig brain Na+/K+-ATPase alpha2 preincubated for 10 mins measured after 30 mins; set-up: species or system Cavia porcellus
# [34] = Selectivity index for human U373 cells over NMRI mouse astrocytes; set-up: species or system U-373MG ATCC
# Cavia porcellus [35] = species: Cavia porcellus; test: Non competitive inhibition of guinea pig brain Na+/K+-ATPase by double reciprocal plot analysis in presence of Na+; format: tissue-based
# Cavia porcellus [36] = species: Cavia porcellus; test: Non competitive inhibition of guinea pig kidney Na+/K+-ATPase by double reciprocal plot analysis in presence of K+
# Hs 683 [37] = test: Inhibition of RAS oncogene activity in human Hs683 cells 40 uM after 30 seconds by ELISA relative to POH; format: cell-based
# [38] = Ratio of perillyl alcohol IC50 to compound IC50 for human U373 cells; format: functional, U-373MG ATCC
# Cavia porcellus [39] = species: Cavia porcellus; test: Non competitive inhibition of guinea pig brain Na+/K+-ATPase by double reciprocal plot analysis in presence of K+; format: tissue-based
smiles,measurement,setting,value
O=C(c1ccccc1)c1sc(N2CCCCC2)nc1Br,Ratio,Cavia porcellus [1],3
same,Ratio IC50,SK-MEL-28 [2],10
same,"inhibition at 72 h, up to 300 µM",[3],< 50%
same,inhibition,Cavia porcellus [4],Active
same,Selectivity Index,Hs 683 [5],>5
same,inhibition,Cavia porcellus [6],> 50%
same,inhibition,Cavia porcellus [7],Active
same,IC50,[8],38 µM
same,IC50,[9],78 µM
same,Ratio IC50,A549 [10],10
same,IC50,[11],250 µM
same,IC50,[12],550 µM
same,Activity,Hs 683 [13],40%
same,Stability,[14],Unstable
same,IC50,A549 [15],48 µM
same,Ratio IC50,PC-3 [16],10
same,Ratio IC50,Hs 683 [17],10
same,Ratio IC50,MCF7 [18],10
same,IC50,MCF7 [19],35 µM
same,IC50,[20],> 300 µM
same,IC50,[21],550 µM
same,inhibition,Cavia porcellus [22],inactive
same,inhibition,Cavia porcellus [23],inactive
same,IC50,SK-MEL-28 [24],91 µM
same,IC50,PC-3 [25],62 µM
same,inhibition,Cavia porcellus [26],Active
same,inhibition,Hs 683 [27],> 50%
same,inhibition,Cavia porcellus [28],Active
same,Stability,[29],Unstable
same,IC50,[30],350 µM
same,inhibition,Cavia porcellus [31],inactive
same,inhibition,Cavia porcellus [32],> 50%
same,IC50,[33],250 µM
same,Selectivity Index,[34],>5
same,inhibition,Cavia porcellus [35],Active
same,inhibition,Cavia porcellus [36],Active
same,Ratio,Hs 683 [37],40
same,Ratio IC50,[38],10
same,inhibition,Cavia porcellus [39],Active
